Reference: ChEMBL document CHEMBL1139440, “Chemical function based pharmacophore generation of endothelin-A selective receptor antagonists” (J Med Chem, 2004)
Square brackets hold non-standard residues; d marks the D form. Peptide text beside a SMILES is read from it. * marks the point of attachment. Cbz = O=C(OCc1ccccc1)*

Key:
Endothelin-1 receptor [1] = target: T1, Endothelin-1 receptor (Rattus norvegicus, UniProt P26684); test: Ability to displace [125I]ET1 from the rat endothelin A receptor expressed in rat aorta smooth muscle cells.; assay type: cell-based
T1 sequence (P26684 whole entry): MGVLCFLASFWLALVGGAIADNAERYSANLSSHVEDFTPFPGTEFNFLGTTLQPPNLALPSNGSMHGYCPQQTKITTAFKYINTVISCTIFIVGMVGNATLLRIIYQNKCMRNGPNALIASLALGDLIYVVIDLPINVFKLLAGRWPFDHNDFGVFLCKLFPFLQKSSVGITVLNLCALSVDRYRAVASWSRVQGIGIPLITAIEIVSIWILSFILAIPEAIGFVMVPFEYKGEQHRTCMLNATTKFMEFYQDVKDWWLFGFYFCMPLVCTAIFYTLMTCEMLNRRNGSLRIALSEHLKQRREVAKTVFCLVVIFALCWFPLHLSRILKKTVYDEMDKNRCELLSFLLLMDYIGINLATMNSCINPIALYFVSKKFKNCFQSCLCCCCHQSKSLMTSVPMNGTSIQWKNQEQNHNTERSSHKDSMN

[2] = target: T2, Endothelin-1 receptor (Homo sapiens) (UniProt P25101); test: Inhibition of [125]ET-1 binding to human ETA receptor expressed in vero cells at 10E-4 M concentration; assay type: cell-based
T2 sequence (whole entry): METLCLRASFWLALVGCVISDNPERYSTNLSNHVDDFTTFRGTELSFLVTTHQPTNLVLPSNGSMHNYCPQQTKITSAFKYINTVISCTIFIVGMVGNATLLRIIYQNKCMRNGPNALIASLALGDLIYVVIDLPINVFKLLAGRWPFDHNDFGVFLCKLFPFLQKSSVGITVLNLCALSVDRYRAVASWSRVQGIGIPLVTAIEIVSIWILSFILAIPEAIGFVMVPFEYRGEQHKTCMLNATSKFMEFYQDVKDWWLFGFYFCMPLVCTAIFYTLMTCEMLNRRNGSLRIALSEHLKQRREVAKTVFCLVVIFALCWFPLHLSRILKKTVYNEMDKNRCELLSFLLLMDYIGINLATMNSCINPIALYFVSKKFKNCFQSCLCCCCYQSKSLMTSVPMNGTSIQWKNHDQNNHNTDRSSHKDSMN
How it was run: (§1)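 Vero (green monkey renal) cells grown as monolayers at 37 °C in MEM with 10% FBS, nonessential amino acids and penicillin/streptomycin under 5% CO2. Whole-cell binding was done in triplicate (2 × 10^5 cells/well) in HEPES-buffered saline at pH 7.4 with 50 pM [125I]ET-1 for 1 h. Nonspecific binding was defined with 500 nM ET-1. Compounds were tested at ca. 10^-10–10^-4 M. Bound radioactivity was collected by filtration and counted.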

[3] = target: T2, Endothelin-1 receptor (Homo sapiens); settings: Vero
[4] = target: T3, Endothelin receptor type B (Homo sapiens, UniProt P24530); test: Inhibitory concentration against Endothelin B receptor
T3 sequence (P24530 whole entry): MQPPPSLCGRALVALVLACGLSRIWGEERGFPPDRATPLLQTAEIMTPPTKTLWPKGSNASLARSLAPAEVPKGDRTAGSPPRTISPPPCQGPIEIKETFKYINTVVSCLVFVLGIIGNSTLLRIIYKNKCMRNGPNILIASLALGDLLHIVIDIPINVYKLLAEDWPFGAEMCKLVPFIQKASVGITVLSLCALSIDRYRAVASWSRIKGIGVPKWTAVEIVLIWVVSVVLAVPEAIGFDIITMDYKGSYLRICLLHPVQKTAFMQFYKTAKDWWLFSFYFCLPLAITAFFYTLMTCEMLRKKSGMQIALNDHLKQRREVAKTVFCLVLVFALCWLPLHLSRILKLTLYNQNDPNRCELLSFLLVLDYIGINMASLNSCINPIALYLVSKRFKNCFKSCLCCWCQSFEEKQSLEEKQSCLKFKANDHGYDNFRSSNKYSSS

Endothelin-1 receptor [5] = target: T4, Endothelin-1 receptor (Homo sapiens, UniProt P25101); test: Inhibition of [125]ET-1 binding to human Endothelin A receptor expressed in vero cells; assay type: cell-based; how it was run: as §1
T4 sequence (P25101 whole entry): T2 sequence (whole entry)

Structure (SMILES)	IC50 (Endothelin-1 receptor [1]) [nM]	further results
COc1cccc(C(=O)/C(Cc2ccccc2)=C(\C(=O)O)c2ccc3c(c2)OCO3)c1	500	
COc1ccc(C/C(C(=O)c2ccc(OC)cc2)=C(/C(=O)O)c2ccc3c(c2)OCO3)cc1	1.8	
COc1ccc(C(=O)/C(Cc2ccccc2)=C(\C(=O)O)c2cc(OC)c3c(c2)OCO3)cc1	6.7	
COc1ccc(C(=O)/C(Cc2ccc(Cl)cc2)=C(\C(=O)O)c2ccc3c(c2)OCO3)cc1	110	
COc1ccc(NC(=O)CC(CC(=O)O)c2cc(OC)c(OC)c(OC)c2)cc1 (stereo not drawn)		inhibition [2]: 60%
CCOc1cc(N2CCOCC2)c(OCC)cc1NS(=O)(=O)c1ccc(OC)cc1		inhibition [2]: 77%
CCc1ccc(C(=O)/C(Cc2ccccc2)=C(\C(=O)O)c2ccc3c(c2)OCO3)cc1	630	
COc1cc(/C(C(=O)O)=C(\CC2CCCCC2)C(=O)c2ccc3c(c2)OCCO3)cc2c1OCO2	3.5	
CC(C)C[C@@H]1NC(=O)[C@@H](C(C)C)NC(=O)[C@@H]2CCCN2C(=O)[C@@H](CC(=O)O)NC(=O)[C@@H](Cc2c[nH]c3ccccc23)NC1=O (cyclo(L[dW][dD]P[dV]))		IC50 [3]: 25 nM
CCCCC1=C(C(=O)O)[C@@H](c2ccc3c(c2)OCO3)Oc2ccc(OC(C)C)cc21		IC50 [4]: 400 nM
COc1ccc(C(=O)/C(Cc2ccccc2)=C(\C(=O)O)c2ccc3c(c2)OCO3)cc1OC	11	
COc1ccc(C(=O)/C(Cc2ccc(-c3ccccc3)cc2)=C(\C(=O)O)c2ccc3c(c2)OCO3)cc1	200	
COC(=O)CCCCOc1cc(C/C(C(=O)c2ccc(OC)cc2)=C(/C(=O)O)c2ccc3c(c2)OCO3)cc(OC)c1OC	0.05	
CCOc1ccc2c(c1)[C@@H](c1ccc(OC)cc1)N(CC(=O)O)[C@@H]2c1ccc2c(c1)OCO2	96	
COc1ccc(C(=O)/C(Cc2cc(OC)c(OC)c(OC)c2)=C(\C(=O)O)c2cc(OC)c3c(c2)OCO3)cc1	0.5	
COc1ccc(C(=O)/C(Cc2cccc(OC)c2)=C(\C(=O)O)c2ccc3c(c2)OCO3)cc1	3	IC50 [4]: 260 nM
COc1ccc(C(=O)/C(Cc2cccc3ccccc23)=C(\C(=O)O)c2ccc3c(c2)OCO3)cc1	14	
CC(C)C(NC(=O)OCc1ccccc1)C(=O)NC(Cc1ccc(O)cc1)C(=O)O (stereo not drawn) (Cbz-Val-Tyr-OH; configuration not given here)		IC50 (Endothelin-1 receptor [5]): 220 nM
COC(=O)c1cc(S(=O)(=O)Nc2cccc(-c3cnco3)c2)oc1C		IC50 (Endothelin-1 receptor [5]): 6200 nM

Second part, led by results:

IC50 (Endothelin-1 receptor [1]) [nM]	Structure (SMILES)	further results
2030	COc1ccc([C@@H]2[C@@H](CC(=O)O)[C@H](c3ccc4c(c3)OCO4)CN2CC(N)=O)cc1	
0.29	CCCCN(CCCC)C(=O)CN1C[C@H](c2ccc3c(c2)OCO3)[C@@H](C(=O)O)[C@@H]1CCCCC(C)C	
0.12	CCOc1cc(C/C(C(=O)c2ccc(OC)cc2)=C(/C(=O)O)c2ccc3c(c2)OCO3)cc(OCC)c1OCC	
0.78	C/C=C/CC[C@H]1[C@H](C(=O)O)[C@@H](c2ccc3c(c2)OCO3)CN1CC(=O)N(CCCC)CCCC	
3.9	COc1ccc([C@H]2[C@H](C(=O)O)[C@@H](c3ccc4c(c3)OCO4)CN2CC(=O)NC(Cc2ccccc2)c2ccccc2)cc1 (stereo partly drawn)	
16	COc1ccc([C@H]2[C@H](C(=O)O)[C@@H](c3ccc4c(c3)OCO4)CN2CC(=O)Nc2cccc(C)c2C)cc1	
45.3	CCCNC(=O)CN1C[C@@H](c2ccc3c(c2)OCO3)[C@H](C(=O)O)[C@H]1c1ccc(OC)cc1	
410	CCCCC1=C(C(=O)O)C(c2ccc3c(c2)OCO3)Oc2ccc(OC(C)C)cc21 (stereo not drawn)	
5.2	COC1=C(C(=O)O)[C@H](c2ccc3c(c2)OCO3)Oc2ccc(OC(C)C)cc21	
5.4	CCOc1ccc2c(c1)[C@@H](c1ccc(OC)cc1OCC(=O)O)N(CC(=O)O)[C@@H]2c1ccc2c(c1)OCO2	
0.7	COc1ccc([C@H]2[C@H](C(=O)O)[C@@H](c3ccc4c(c3)OCO4)CN2CC(=O)NC(c2ccccc2)C(C)C)cc1 (stereo partly drawn)	
0.5	CCCCN(CCCC)C(=O)CN1C[C@H](c2ccc3c(c2)OCO3)[C@@H](CC(=O)O)[C@@H]1c1ccc(OC)cc1	IC50 [4]: 5100 nM
